Values joined by “and” are separate entries in the source; they are usually repeats but may differ in a detail not shown here. Equal values may be shown once.
Key:
[1] = molecular target: T1, mEAG1 channel (Mus musculus, UniProt Q60603); assay: Inside-out patch-clamp of wild-type mEAG1 channels expressed in Xenopus oocytes; assay type: cell-based
T1 sequence (Q60603 1-989): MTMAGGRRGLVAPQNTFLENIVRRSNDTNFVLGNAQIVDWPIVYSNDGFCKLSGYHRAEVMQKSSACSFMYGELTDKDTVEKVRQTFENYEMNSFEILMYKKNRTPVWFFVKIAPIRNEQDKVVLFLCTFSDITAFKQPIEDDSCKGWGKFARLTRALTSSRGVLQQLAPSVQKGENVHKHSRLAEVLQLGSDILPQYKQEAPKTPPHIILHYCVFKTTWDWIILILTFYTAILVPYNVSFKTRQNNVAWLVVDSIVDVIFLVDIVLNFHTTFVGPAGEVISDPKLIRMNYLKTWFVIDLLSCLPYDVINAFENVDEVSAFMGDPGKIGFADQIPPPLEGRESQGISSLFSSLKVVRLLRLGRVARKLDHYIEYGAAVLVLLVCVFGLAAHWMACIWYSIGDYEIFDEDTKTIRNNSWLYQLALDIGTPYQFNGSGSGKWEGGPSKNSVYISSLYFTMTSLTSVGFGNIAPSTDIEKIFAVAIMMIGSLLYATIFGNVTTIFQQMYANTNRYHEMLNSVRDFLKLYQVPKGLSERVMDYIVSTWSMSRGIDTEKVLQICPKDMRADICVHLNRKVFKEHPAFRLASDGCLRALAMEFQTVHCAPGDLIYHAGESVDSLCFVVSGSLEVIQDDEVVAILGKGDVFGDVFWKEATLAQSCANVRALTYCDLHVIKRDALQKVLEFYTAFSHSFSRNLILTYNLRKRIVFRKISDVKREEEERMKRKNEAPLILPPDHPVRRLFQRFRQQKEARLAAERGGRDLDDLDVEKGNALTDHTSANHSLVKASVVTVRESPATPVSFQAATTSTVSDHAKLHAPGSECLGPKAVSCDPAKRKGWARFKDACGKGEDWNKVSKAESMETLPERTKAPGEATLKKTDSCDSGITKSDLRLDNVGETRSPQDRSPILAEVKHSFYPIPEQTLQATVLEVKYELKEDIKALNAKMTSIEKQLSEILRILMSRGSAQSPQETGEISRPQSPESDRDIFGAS

[2] = molecular target: T1, mEAG1 channel; assay: Outside-out patch-clamp of mEAG1 channels expressed in Xenopus oocytes; assay type: cell-based; details: 10 µM fisetin; outside-out patches; n = 4
Summary of the method: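 Outside-out patches were excised from Xenopus oocytes expressing mouse EAG1. Bath and pipette solutions were 130 mM KCl, 10 mM HEPES, 0.2 mM EDTA, pH 7.2. Patches were exposed to 10 µM flavonoid. The shift in V1/2 was taken from Boltzmann fits of tail-current conductance–voltage relationships.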

[3] = molecular target: T2, mEAG1 Δ821–989 channels (Mus musculus, UniProt Q60603); assay: Inside-out patch-clamp of post-CNBHD deletion mutant channels; assay type: cell-based; details: with 30 µM fisetin
T2 sequence (Q60603 1-820): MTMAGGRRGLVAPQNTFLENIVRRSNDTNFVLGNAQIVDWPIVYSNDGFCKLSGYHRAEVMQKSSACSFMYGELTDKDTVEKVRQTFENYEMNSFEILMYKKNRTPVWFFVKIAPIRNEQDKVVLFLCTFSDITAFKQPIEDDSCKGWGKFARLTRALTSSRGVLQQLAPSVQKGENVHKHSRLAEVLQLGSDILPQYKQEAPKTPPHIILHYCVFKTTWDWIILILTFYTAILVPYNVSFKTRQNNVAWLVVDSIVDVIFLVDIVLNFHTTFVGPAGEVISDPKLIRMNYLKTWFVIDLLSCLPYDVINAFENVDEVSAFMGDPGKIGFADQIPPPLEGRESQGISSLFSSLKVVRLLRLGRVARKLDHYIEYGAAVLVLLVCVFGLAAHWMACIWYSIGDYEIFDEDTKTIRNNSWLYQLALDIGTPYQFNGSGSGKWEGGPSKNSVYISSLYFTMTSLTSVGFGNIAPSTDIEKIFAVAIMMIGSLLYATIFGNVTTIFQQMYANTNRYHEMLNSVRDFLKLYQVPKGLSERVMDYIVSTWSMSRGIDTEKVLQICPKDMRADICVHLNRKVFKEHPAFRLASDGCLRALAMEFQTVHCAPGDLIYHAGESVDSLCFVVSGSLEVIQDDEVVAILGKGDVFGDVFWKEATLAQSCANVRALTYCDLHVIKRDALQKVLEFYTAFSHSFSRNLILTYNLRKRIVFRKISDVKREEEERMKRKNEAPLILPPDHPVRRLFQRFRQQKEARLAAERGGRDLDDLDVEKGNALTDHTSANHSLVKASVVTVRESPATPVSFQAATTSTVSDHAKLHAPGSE
Summary of the method: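 mEAG1 mutant cRNA was injected into defolliculated Xenopus oocytes, and the vitelline membrane was removed. Inside-out patches were bathed in symmetric 130 mM KCl, 10 mM HEPES, 0.2 mM EDTA, pH 7.2, holding at −100 mV. Steps of 0.1 s from −140 to +50 mV (10-mV increments) were followed by −120 mV tails, without or with 30 µM flavonoid. Peak tails were normalized and Boltzmann-fitted. Deactivation time constant came from single-exponential fits of the −120 mV tail after +50 mV; two-tailed t test.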

[4] = molecular target: T3, purified C-linker/CNBHD of mEAG1 channels (Mus musculus, UniProt Q60603); assay: Tryptophan-to-flavonoid FRET binding assay; details: 100 µM flavonoid; 4 µM protein
T3 sequence (Q60603 505-702): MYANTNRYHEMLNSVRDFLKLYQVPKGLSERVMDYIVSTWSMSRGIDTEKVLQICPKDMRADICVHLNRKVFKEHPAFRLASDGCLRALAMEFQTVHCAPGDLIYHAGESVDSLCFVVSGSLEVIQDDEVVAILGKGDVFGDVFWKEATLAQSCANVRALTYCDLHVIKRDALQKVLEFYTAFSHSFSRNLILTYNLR

[5] = molecular target: T4, wild-type CNBHD from mEAG1 (Mus musculus, UniProt Q60603); assay: Fisetin fluorescence anisotropy binding assay, wild-type CNBHD; details: Kd (apparent affinity), 5 µM fisetin, fit with Eq. 7
T4 sequence (Q60603 552-724): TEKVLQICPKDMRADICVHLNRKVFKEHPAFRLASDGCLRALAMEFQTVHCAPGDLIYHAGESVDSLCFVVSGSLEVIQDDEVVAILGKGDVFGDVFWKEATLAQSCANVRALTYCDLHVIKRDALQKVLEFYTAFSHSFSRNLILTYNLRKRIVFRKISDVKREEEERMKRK

[6] = Solubility limit in recording / aqueous solutions; assay type: physicochemical; details: recording solutions, aqueous buffer

## O=c1c(O)c(-c2ccc(O)c(O)c2)oc2cc(O)ccc12 [Fisetin, 2-(3,4-dihydroxyphenyl)-3,7-dihydroxychromen-4-one]
[1]
  Hill coefficient, deactivation time constant versus fisetin plot: 1.2
  Hill coefficient, ΔV1/2 versus fisetin plot: 2.2
[1]; concentrations of 100 µM and higher
  effect on mEAG1 currents at high concentration: inhibited mEAG1 currents
[1]; with 30 µM fisetin, at −120 mV after step to +50 mV, 4.5 ± 0.8 ms without, n = 6
  time constant of deactivation: 7.2 ± 1.0 ms
[1]; with 30 µM fisetin, tail current at −120 mV after step to 50 mV, 5.3 ms before
  time constant of deactivation (single tail current of Fig. 3 C): 13.9 ms
[1]; with 30 µM fisetin, −41.9 ± 4.1 mV without, n = 6
  V1/2 of the conductance–voltage relationship: −55.4 ± 3.7 mV
[2]
  shift of the conductance–voltage relationship: −8.1 ± 2.3 mV
[3]; at −120 mV, 3.4 ± 0.7 ms without, n = 4
  rate (time constant) of deactivation: 6.7 ± 2.2 ms
[3]; tail at −120 mV after step to +50 mV, 5.2 ms without
  time constant of deactivation (tail currents of Fig. 5 F): 13.4 ms
[3]; −31.9 mV without, Fig. 5 E
  V1/2 (Boltzmann fit of the averaged conductance–voltage relationship): −50.6 mV
[3]; −36.4 ± 2.5 mV without, n = 4
  V1/2 of the conductance–voltage relationship: −51.1 ± 6.0 mV
[4]
  decrease of peak fluorescence intensity of the C-linker/CNBHD at 341 nm: 27%
[5]
  Kd: 111 µM and ≥ 111 µM
[6]
  solubility: ≤ 150 µM

Source: paper PMC3581696 (The Journal of General Physiology, 2013)
